# Laboratory results: ChEMBL document CHEMBL3576806, “Design and synthesis of novel arctigenin analogues for the amelioration of metabolic disorders” (ACS Med Chem Lett, 2015)
# Activity calls are given as the source filed them. The calls are words filed in the database; no cut-off is given here.
# Experiments:
# L6 [1] = assay: Induction of AMPK phosphorylation in rat L6 cells at 3 uM incubated for 2 hrs by Western blotting method; assay type: cell-based
# Procedure, shortened: (§1)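 L6 myotubes treated 2 h at the stated concentrations; phosphorylated AMPK and phosphorylated ACC detected by immunoblot.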
# L6 [2] = assay: Increase in glucose uptake in rat L6 cells at 6 uM pre-treated with compound for 30 mins using 2-deoxy-D-[1,2-3H]glucose and measured after 2 hrs […] by liquid scintillation counting method; assay type: functional
# Procedure, shortened: (§2)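 L6 myotubes exposed to compound for 2 h at 1.5, 3, 6, 12 or 24 μM; 2-deoxyglucose uptake expressed as fold over untreated control; 3 μM (−)-arctigenin run alongside as positive control; mean ± SEM of 3 independent experiments.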
# L6 [3] = assay: Increase in glucose uptake in rat L6 cells at 6 uM pre-treated with compound for 30 mins using 2-deoxy-D-[1,2-3H]glucose and measured after 2 hrs by liquid scintillation counting method; assay type: functional; procedure, shortened: as §2
# L6 [4] = assay: Induction of AMPK activation in rat L6 cells assessed as increase in ACC phosphorylation at 1.5 uM incubated for 2 hrs by Western blotting method; assay type: cell-based; procedure, shortened: as §1
# L6 [5] = assay: Induction of AMPK phosphorylation in rat L6 cells at 6 uM incubated for 2 hrs by Western blotting method; assay type: cell-based; procedure, shortened: as §1
# L6 [6] = assay: Induction of AMPK activation in rat L6 cells assessed as increase in ACC phosphorylation at 3 uM incubated for 2 hrs by Western blotting method; assay type: cell-based; procedure, shortened: as §1
# L6 [7] = assay: Induction of AMPK activation in rat L6 cells assessed as increase in ACC phosphorylation at 6 uM incubated for 2 hrs by Western blotting method; assay type: cell-based; procedure, shortened: as §1
# L6 [8] = assay: Ratio of glucose uptake in rat L6 cells at 6 uM after 2 hrs to glucose uptake in rat L6 cells at 6 uM after 2 hrs in presence of 3 uM (-)-arctigenin; assay type: functional
# Procedure, shortened: (§3)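 Glucose uptake in L6 myotubes after 2 h compound exposure divided by uptake with the 3 μM (−)-arctigenin positive control run in parallel.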
# L6 [9] = assay: Induction of AMPK phosphorylation in rat L6 cells at 1.5 uM incubated for 2 hrs by Western blotting method; assay type: cell-based; procedure, shortened: as §1
# L6 [10] = assay: Increase in glucose uptake in rat L6 cells at 6 umol/L pre-treated with compound for 30 mins using 2-deoxy-D-[1,2-3H]glucose and measured after 2 hrs by liquid scintillation counting method relative to control; assay type: functional; procedure, shortened: as §2
# L6 [11] = assay: Increase in glucose uptake in rat L6 cells at 1.5 uM pre-treated with compound for 30 mins using 2-deoxy-D-[1,2-3H]glucose and measured after 2 hrs by liquid scintillation counting method; assay type: functional; procedure, shortened: as §2
# L6 [12] = assay: Increase in glucose uptake in rat L6 cells at 1.5 uM pre-treated with compound for 30 mins using 2-deoxy-D-[1,2-3H]glucose and measured after 2 hrs in presence of 3 uM (-)-arctigenin by liquid scintillation counting method; assay type: functional; procedure, shortened: as §2
# L6 [13] = assay: Ratio of glucose uptake in rat L6 cells at 1.5 uM after 2 hrs to glucose uptake in rat L6 cells at 1.5 uM after 2 hrs in presence of 3 uM (-)-arctigenin; assay type: functional; procedure, shortened: as §3
# Mus musculus [14] = assay: Antidiabetic activity in ob/ob mouse assessed as reduction in fed glucose levels at 50 mg/kg, ip bid for 12 days; assay type: functional; parameters: scale not given: the % may be the effect or the level left
# Procedure, shortened: (§4)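 ob/ob mice given 50 mg/kg intraperitoneally or vehicle twice daily for 23 d; body weight and food intake recorded regularly, fed and fasting blood glucose measured throughout, serum triacylglycerol, cholesterol and NEFA measured at end of treatment; mean ± SEM, n = 6–8 mice, compared with vehicle group.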
# [15] = Tmax in ob/ob mouse at 50 mg/kg, ip measured after 0.5 to 24 hrs; assay type: ADME, organism-based; conditions: in vivo
# [16] = AUC (0 to t) in ob/ob mouse at 50 mg/kg, ip measured after 0.5 to 24 hrs; assay type: ADME, organism-based; parameters: dose 50 mg/kg, time upper 24 hr, time lower 0.5 hr, route intraperitoneal; conditions: in vivo
# [17] = Cmax in ob/ob mouse at 50 mg/kg, ip measured after 0.5 to 24 hrs; assay type: ADME, organism-based; parameters: dose 50 mg/kg, route intraperitoneal; conditions: in vivo
# L6 [18] = assay: Induction of fatty acid oxidation in rat L6 cells at 3 uM using [9,10-3H(N)]-palmitic acid incubated for 2 hrs; assay type: functional, cell-based
# Procedure, shortened: (§5)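 Fatty acid oxidation measured in L6 myotubes after compound treatment, also with compound C to block AMPK; mean ± SEM, n = 3 independent experiments.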
# L6 [19] = assay: Increase in glucose uptake in rat L6 cells pre-treated with compound for 30 mins using 2-deoxy-D-[1,2-3H]glucose and measured after 2 hrs in presence of 10 uM AMPK inhibitor compound-C by liquid scintillation counting method; assay type: functional, cell-based
# Procedure, shortened: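 L6 myotube 2-deoxyglucose uptake after compound exposure, tested with and without the AMPK inhibitor compound C; mean ± SEM, n = 3 independent experiments.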
# L6 [20] = assay: Induction of fatty acid oxidation in rat L6 cells at 6 uM using [9,10-3H(N)]-palmitic acid incubated for 2 hrs; assay type: functional, cell-based; procedure, shortened: as §5
# Mus musculus [21] = assay: Antidiabetic activity in ob/ob mouse assessed as reduction in fasting blood glucose levels at 50 mg/kg, ip bid for 12 days; assay type: functional; parameters: scale not given: the % may be the effect or the level left; procedure, shortened: as §4
# L6 [22] = assay: Induction of depolarization of mitochondrial membrane potential in rat L6 cells incubated for 10 mins by fluorescence based assay; assay type: functional, cell-based
# Procedure, shortened: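 L6 myotubes treated 10 min over a concentration series; mitochondrial membrane potential (Δψm) depolarization measured; mean ± SEM, n = 3 independent experiments.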
# Mus musculus [23] = assay: Toxicity in ob/ob mouse assessed as effect on feeding behavior at 50 mg/kg, ip bid for 23 days; assay type: organism-based; conditions: in vivo, 552 h; procedure, shortened: as §4
# Mus musculus [24] = assay: Antidiabetic activity in ob/ob mouse assessed as reduction in NEFA levels at 50 mg/kg, ip bid for 23 days; assay type: functional; parameters: scale not given: the % may be the effect or the level left; procedure, shortened: as §4
# Mus musculus [25] = assay: Antidiabetic activity in ob/ob mouse assessed as reduction in total cholesterol levels at 50 mg/kg, ip bid for 23 days; assay type: functional; parameters: scale not given: the % may be the effect or the level left; procedure, shortened: as §4
# Mus musculus [26] = assay: Reduction in respiratory exchange ratio in ob/ob mouse at 50 mg/kg, ip measured at 6 min intervals […] at 23 degC by indirect calorimetry; assay type: functional, organism-based
# L6 [27] = assay: Induction of fatty acid oxidation in rat L6 cells using [9,10-3H(N)]-palmitic acid incubated for 2 hrs in presence of AMPK inhibitor compound-C; assay type: functional, cell-based; procedure, shortened: as §5
# Mus musculus [28] = assay: Antidiabetic activity in ob/ob mouse assessed as reduction in body weight at 50 mg/kg, ip bid for 23 days measured on day 3; assay type: functional, organism-based; procedure, shortened: as §4
# Mus musculus [29] = assay: Antidiabetic activity in ob/ob mouse assessed as effect on serum triglyceride levels at 50 mg/kg, ip bid for 23 days; assay type: functional, organism-based; procedure, shortened: as §4
# L6 [30] = assay: Increase in glucose uptake in rat L6 cells at 12 uM pre-treated with compound for 30 mins using 2-deoxy-D-[1,2-3H]glucose and measured after 2 hrs by liquid scintillation counting method; assay type: functional; procedure, shortened: as §2
# L6 [31] = assay: Increase in glucose uptake in rat L6 cells at 12 uM pre-treated with compound for 30 mins using 2-deoxy-D-[1,2-3H]glucose and measured after 2 hrs […] by liquid scintillation counting method; assay type: functional; procedure, shortened: as §2
# L6 [32] = assay: Ratio of glucose uptake in rat L6 cells at 12 uM after 2 hrs to glucose uptake in rat L6 cells at 12 uM after 2 hrs in presence of 3 uM (-)-arctigenin; assay type: functional; procedure, shortened: as §3
# L6 [33] = assay: Increase in glucose uptake in rat L6 cells at 24 uM pre-treated with compound for 30 mins using 2-deoxy-D-[1,2-3H]glucose and measured after 2 hrs by liquid scintillation counting method; assay type: functional; procedure, shortened: as §2
# L6 [34] = assay: Increase in glucose uptake in rat L6 cells at 24 uM pre-treated with compound for 30 mins using 2-deoxy-D-[1,2-3H]glucose and measured after 2 hrs […] by liquid scintillation counting method; assay type: functional; procedure, shortened: as §2
# L6 [35] = assay: Ratio of glucose uptake in rat L6 cells at 24 uM after 2 hrs to glucose uptake in rat L6 cells at 24 uM after 2 hrs in presence of 3 uM (-)-arctigenin; assay type: functional; procedure, shortened: as §3
# L6 [36] = assay: Increase in glucose uptake in rat L6 cells at 0.75 uM to 3 uM pre-treated with compound for 30 mins using 2-deoxy-D-[1,2-3H]glucose and measured after 2 hrs by liquid scintillation counting method; assay type: functional, cell-based
# L6 [37] = assay: Increase in glucose uptake in rat L6 cells at 3 umol/L pre-treated with compound for 30 mins using 2-deoxy-D-[1,2-3H]glucose and measured after 2 hrs by liquid scintillation counting method relative to control; assay type: functional; procedure, shortened: as §2
smiles,measurement,setting,value
COc1ccc(C[C@H]2COC(=O)[C@@H]2Cc2ccc(Cl)cc2)cc1OC,Activity,L6 [1],Active
same,Activity,L6 [2],185.5%
same,Activity,L6 [3],191.1%
same,Activity,L6 [4],Active
same,Activity,L6 [5],Active
same,Activity,L6 [6],Active
same,Activity,L6 [7],Active
same,Ratio,L6 [8],1.03
same,Activity,L6 [9],Active
COc1cc(C[C@H]2COC[C@@H]2Cc2ccc(OC)c(OC)c2)ccc1O,fold change (FC),L6 [10],1.31
COc1ccc(C[C@@H]2COC(=O)[C@H]2Cc2ccc(Cl)cc2)cc1OC,Activity,L6 [1],inactive
same,Activity,L6 [11],103.1%
same,Activity,L6 [4],inactive
same,Activity,L6 [5],inactive
same,Activity,L6 [6],inactive
same,Activity,L6 [7],inactive
same,Activity,L6 [12],208.9%
same,Ratio,L6 [13],0.494
same,Activity,L6 [9],inactive
COc1ccc(CC2COC(=O)C2Cc2ccc(Cl)cc2)cc1OC (racemic),Activity,Mus musculus [14],27.7%
same,Activity,L6 [2],185.5%
same,Tmax,[15],30 min
same,Activity,L6 [3],173.7%
same,AUC(0-t),[16],1880 ng·h/mL
same,Cmax,[17],508 ng/mL
same,Activity,L6 [18],Active
same,Activity,L6 [19],inactive
same,Activity,L6 [20],Active
same,Activity,Mus musculus [21],27.3%
same,Activity,L6 [22],Dose-dependent effect
same,Activity,Mus musculus [23],Non-toxic
same,Activity,Mus musculus [24],10%
same,Activity,Mus musculus [25],22.4%
same,Activity,Mus musculus [26],Active
same,Activity,L6 [27],inactive
same,Activity,Mus musculus [28],Active
same,Ratio,L6 [8],0.936
same,Activity,Mus musculus [29],inactive
COc1cccc(C[C@H]2C(=O)OC[C@@H]2Cc2ccc(OC)c(OC)c2)c1,Activity,L6 [30],119.2%
same,Activity,L6 [31],211.3%
same,Ratio,L6 [32],0.564
COc1ccc(C[C@H]2COC(=O)[C@@H]2Cc2ccc(O)cc2)cc1OC,Activity,L6 [30],179.5%
same,Activity,L6 [31],200.6%
same,Ratio,L6 [32],0.895
COc1ccc(C[C@H]2COC(=O)[C@@H]2Cc2ccc(O)c(OC)c2)cc1,Activity,L6 [33],235.1%
same,Activity,L6 [34],262.4%
same,Ratio,L6 [35],0.896
COc1cc(CC2C(=O)OCC2Cc2ccc(OC)c(OC)c2)ccc1O (racemic),Activity,L6 [1],Active
same,Tmax,[15],30 min
same,Activity,L6 [4],Active
same,Activity,L6 [19],inactive
same,Activity,L6 [20],Active
same,Activity,L6 [22],Dose-dependent effect
same,Activity,L6 [36],Dose-dependent effect
same,Activity,L6 [6],Active
same,fold change (FC),L6 [37],1.62
same,Activity,L6 [27],inactive
same,Activity,L6 [9],Active
COc1ccc(C[C@H]2COC(=O)[C@@H]2Cc2cccc(O)c2)cc1OC,Activity,L6 [33],180.3%
same,Activity,L6 [34],217.8%
same,Ratio,L6 [35],0.828
